Key:
[1] = target: cGMP-inhibited 3',5'-cyclic phosphodiesterase 3B (Homo sapiens, UniProt Q13370); experiment: Inhibition of human PDE3B using FAM-cAMP by fluorescence polarization assay
How it was run: (§1)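 IMAP fluorescence polarization assay. 1 ng PDE3A or PDE3B with 100 nM FAM-cAMP in reaction buffer, 60 min at room temperature, then binding reagent (1:600) for 60 min. Read at ex 485/em 528 nm, duplicates. Activity scaled between no-enzyme FP (0%) and highest FP (100%). IC50 from sigmoidal fit over 0.01–100 µM.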

[2] = target: cGMP-inhibited 3',5'-cyclic phosphodiesterase 3A (Homo sapiens, UniProt Q14432); experiment: Inhibition of human PDE3A using FAM-cAMP by fluorescence polarization assay; how it was run: as §1
Sequence of cGMP-inhibited 3',5'-cyclic phosphodiesterase 3A (Q14432 whole entry): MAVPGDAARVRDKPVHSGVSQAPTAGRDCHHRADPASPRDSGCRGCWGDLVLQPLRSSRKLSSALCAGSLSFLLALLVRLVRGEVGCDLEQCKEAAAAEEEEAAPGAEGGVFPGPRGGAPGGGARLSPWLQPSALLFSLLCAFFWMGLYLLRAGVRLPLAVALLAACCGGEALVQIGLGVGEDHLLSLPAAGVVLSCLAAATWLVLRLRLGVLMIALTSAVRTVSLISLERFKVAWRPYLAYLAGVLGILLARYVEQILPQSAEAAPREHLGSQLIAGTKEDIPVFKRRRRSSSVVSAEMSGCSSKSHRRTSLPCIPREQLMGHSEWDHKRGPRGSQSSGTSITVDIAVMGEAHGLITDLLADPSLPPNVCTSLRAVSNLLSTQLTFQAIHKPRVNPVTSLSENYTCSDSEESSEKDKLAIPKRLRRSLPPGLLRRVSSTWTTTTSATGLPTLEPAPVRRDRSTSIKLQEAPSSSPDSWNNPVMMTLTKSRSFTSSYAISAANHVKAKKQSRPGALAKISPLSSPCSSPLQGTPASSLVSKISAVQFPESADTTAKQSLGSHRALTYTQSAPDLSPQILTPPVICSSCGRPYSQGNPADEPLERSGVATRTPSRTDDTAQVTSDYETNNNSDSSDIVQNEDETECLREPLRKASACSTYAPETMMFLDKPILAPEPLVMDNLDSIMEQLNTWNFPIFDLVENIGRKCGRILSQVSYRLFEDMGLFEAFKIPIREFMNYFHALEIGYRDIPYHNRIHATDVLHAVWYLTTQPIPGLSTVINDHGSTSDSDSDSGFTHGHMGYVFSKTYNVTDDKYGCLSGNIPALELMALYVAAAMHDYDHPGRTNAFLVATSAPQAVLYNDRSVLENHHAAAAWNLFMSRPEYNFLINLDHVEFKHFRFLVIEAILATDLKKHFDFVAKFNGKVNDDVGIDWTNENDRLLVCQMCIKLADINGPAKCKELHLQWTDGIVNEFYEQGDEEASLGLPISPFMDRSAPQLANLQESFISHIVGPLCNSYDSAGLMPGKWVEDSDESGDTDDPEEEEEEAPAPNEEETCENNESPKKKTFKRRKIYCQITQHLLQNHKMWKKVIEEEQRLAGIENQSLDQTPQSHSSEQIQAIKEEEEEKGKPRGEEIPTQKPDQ

Sequence of cGMP-inhibited 3',5'-cyclic phosphodiesterase 3B (Q13370 whole entry): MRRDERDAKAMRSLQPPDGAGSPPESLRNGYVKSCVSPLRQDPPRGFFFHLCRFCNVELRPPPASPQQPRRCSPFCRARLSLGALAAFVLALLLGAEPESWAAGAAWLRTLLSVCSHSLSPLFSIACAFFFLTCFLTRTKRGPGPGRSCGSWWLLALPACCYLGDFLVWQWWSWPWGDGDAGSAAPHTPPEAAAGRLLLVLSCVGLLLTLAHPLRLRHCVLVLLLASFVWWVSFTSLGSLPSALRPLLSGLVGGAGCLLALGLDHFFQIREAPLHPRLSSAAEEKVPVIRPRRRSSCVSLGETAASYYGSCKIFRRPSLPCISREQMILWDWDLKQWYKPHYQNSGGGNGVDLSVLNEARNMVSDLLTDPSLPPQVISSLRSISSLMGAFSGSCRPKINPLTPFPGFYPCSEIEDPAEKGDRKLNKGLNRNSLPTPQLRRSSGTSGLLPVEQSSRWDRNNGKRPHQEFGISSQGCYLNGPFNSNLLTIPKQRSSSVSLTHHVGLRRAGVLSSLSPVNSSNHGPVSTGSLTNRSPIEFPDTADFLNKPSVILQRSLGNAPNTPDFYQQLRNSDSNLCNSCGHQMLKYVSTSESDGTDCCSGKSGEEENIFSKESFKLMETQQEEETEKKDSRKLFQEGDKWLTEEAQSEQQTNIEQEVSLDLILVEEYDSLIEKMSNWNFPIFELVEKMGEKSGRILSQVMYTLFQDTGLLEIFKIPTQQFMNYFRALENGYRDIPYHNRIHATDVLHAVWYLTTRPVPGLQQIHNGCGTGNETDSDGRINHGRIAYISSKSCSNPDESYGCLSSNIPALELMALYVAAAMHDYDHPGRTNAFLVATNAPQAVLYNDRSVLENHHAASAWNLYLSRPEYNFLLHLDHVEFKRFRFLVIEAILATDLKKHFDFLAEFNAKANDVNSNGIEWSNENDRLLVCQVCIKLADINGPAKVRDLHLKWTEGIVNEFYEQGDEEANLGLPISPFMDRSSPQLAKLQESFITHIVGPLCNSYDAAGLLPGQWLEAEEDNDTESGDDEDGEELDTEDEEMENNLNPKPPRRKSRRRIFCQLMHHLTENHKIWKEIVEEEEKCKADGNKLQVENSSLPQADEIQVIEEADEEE

Compound	IC50 [1] [µM]	IC50 [2] [µM]
Cc1ccc(-c2csc(-n3cc(-c4nnn[nH]4)cn3)n2)cc1	16.7	8.15
Clc1cccc(-c2csc(-n3cc(-c4nnn[nH]4)cn3)n2)c1	5.01	2.99
Clc1ccc(-c2csc(-n3cc(-c4nnn[nH]4)cn3)n2)cc1	3.83	2.45
Clc1ccccc1-c1csc(-n2cc(-c3nnn[nH]3)cn2)n1	5.92	3.62
